Assay results published in ChEMBL document CHEMBL1208735, “6-(4'-Aryloxy-phenyl)vinyl-1,2,4-trioxanes: a new series of orally active peroxides effective against multidrug-resistant Plasmodium yoelii in Swiss mice” (2010).
The source made the active and inactive calls. No cut-off for these calls is given here.

How the values were obtained:
[1] = tested on: Plasmodium yoelii nigeriensis; experiment: Antimalarial activity against multi drug-resistant Plasmodium yoelii nigeriensis infected in Swiss mice (Mus musculus) assessed as suppression of parasitaemia level at 96 mg/kg, perorally daily for 4 days; type: functional; conditions: route oral
Method in brief: (§1)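 Swiss mice (25 ± 1 g) infected day 0 with 1×10^6 parasitized RBC of multidrug-resistant P. yoelii nigeriensis. Groups of five dosed orally in groundnut oil (0.1 ml per dose), days 0–3, two divided doses daily. Parasitaemia read from thin blood smears on day 4 as % suppression. 100% means no parasites seen in 50 oil-immersion fields. β-Arteether was the positive control.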

[2] = tested on: Plasmodium yoelii nigeriensis; experiment: Antimalarial activity against multi drug-resistant Plasmodium yoelii nigeriensis infected in Swiss mice (Mus musculus) assessed as protection of patent infection at 96 mg/kg, perorally daily for 4 days measured after 28 days; type: functional, organism-based; parameters: dose 96 mg/kg
Method in brief: (§2)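 Colony-bred Swiss mice (25 ± 1 g) inoculated day 0 with 1×10^6 parasitized RBC of P. yoelii nigeriensis (resistant to chloroquine, mefloquine, halofantrine). Five mice per dose. Oral dosing in groundnut oil, 0.1 ml per dose, days 0–3, given as two divided doses daily. Thin blood smears read through day 28. Mice without patent infection by day 28 scored cured, expressed as cured/treated.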

[3] = tested on: Plasmodium yoelii nigeriensis; experiment: Antimalarial activity against multi drug-resistant Plasmodium yoelii nigeriensis infected in Swiss mice (Mus musculus) assessed as protection of patent infection at 48 mg/kg, perorally daily for 4 days measured after 28 days; type: functional, organism-based; parameters: dose 48 mg/kg; method in brief: as §2
[4] = tested on: Plasmodium yoelii nigeriensis; experiment: Antimalarial activity against multi drug-resistant Plasmodium yoelii nigeriensis infected in Swiss mice (Mus musculus) assessed as suppression of parasitaemia level at 48 mg/kg, perorally daily for 4 days; type: functional; conditions: route oral; method in brief: as §1
[5] = tested on: Plasmodium yoelii nigeriensis; experiment: Antimalarial activity against multi drug-resistant Plasmodium yoelii nigeriensis infected in Swiss mice (Mus musculus) assessed as suppression of parasitaemia level at 24 mg/kg, perorally daily for 4 days; type: functional; conditions: route oral; method in brief: as §1
[6] = tested on: Plasmodium yoelii nigeriensis; experiment: Antimalarial activity against multi drug-resistant Plasmodium yoelii nigeriensis infected in Swiss mice (Mus musculus) assessed as protection of patent infection at 24 mg/kg, perorally daily for 4 days measured after 28 days; type: functional, organism-based; parameters: dose 24 mg/kg; method in brief: as §2

SMILES | Activity [1] [%] | Activity [2] | Activity [3] | Activity [4] [%] | Activity [5] [%] | Activity [6]
C=C(c1ccc(Oc2ccc(-c3ccccc3)cc2)cc1)C1COC2(CCCCC2)OO1 (stereo unspecified) | 84.39 | inactive |  |  |  | 
CCO[C@H]1O[C@@H]2O[C@@]3(C)CC[C@H]4[C@H](C)CC[C@@H]([C@H]1C)[C@@]24OO3 [ARTEMOTIL] |  |  | Active | 100 | 100 | 
C=C(c1ccc(Oc2cccc3ccccc23)cc1)C1COC2(CCCC2)OO1 (stereo unspecified) | 100 | Active | Active | 100 | 100 | inactive
C=C(c1ccc(Oc2ccc3ccccc3c2)cc1)C1COC2(CCCC2)OO1 (stereo unspecified) | 100 | Active | Active | 100 | 100 | inactive
C=C(c1ccc(Oc2ccccc2)cc1)C1COC2(CCCCC2)OO1 (stereo unspecified) | 100 |  |  |  |  | 
C=C(c1ccc(Oc2ccc3ccccc3c2)cc1)C1COC2(CCCCC2)OO1 (stereo unspecified) | 100 |  |  |  |  | 
C=C(c1ccc(Oc2ccc(-c3ccccc3)cc2)cc1)C1COC2(CCCC2)OO1 (stereo unspecified) | 100 | Active | inactive | 100 |  | 
C=C(c1ccc(Oc2ccccc2)cc1)C1COC2(OO1)C1CC3CC(C1)CC2C3 (stereo unspecified) | 100 |  |  |  |  | 
C=C(c1ccc(Oc2cccc3ccccc23)cc1)C1COC2(OO1)C1CC3CC(C1)CC2C3 (stereo unspecified) | 93.15 | inactive |  |  |  | 
C=C(c1ccc(Oc2ccc3ccccc3c2)cc1)C1COC2(OO1)C1CC3CC(C1)CC2C3 (stereo unspecified) | 100 |  |  |  |  | 
C=C(c1ccc(Oc2ccc(-c3ccccc3)cc2)cc1)C1COC2(OO1)C1CC3CC(C1)CC2C3 (stereo unspecified) | 100 |  |  |  |  | 
C=C(c1ccc(Oc2cccc3ccccc23)cc1)C1COC2(CCCCC2)OO1 (stereo unspecified) | 92.81 | inactive |  |  |  | 
C=C(c1ccc(Oc2ccccc2)cc1)C1COC2(CCCC2)OO1 (stereo unspecified) | 100 |  |  |  |  | 
